From ChEMBL document CHEMBL1629579, “Correlating echinocandin MIC and kinetic inhibition of fks1 mutant glucan synthases for Candida albicans: implications for interpretive breakpoints” (Antimicrob Agents Chemother, 2009)
Converted amounts (≈) assume the structure as drawn. Numbered stars: 1 amine (or outer) side, 2 acyl side, 3 side chain; on linkers, the order of the positions; unused ones are H or OH. Bridge positions count the residues as written; N and C are the ends. Square brackets hold non-standard residues; d marks the D form. Peptide text beside a SMILES is read from it. * marks the point of attachment. hTyr(3S-OH,4S-OH,3'-OSO3H) = N[C@H](C(=O)O)[C@H](O)[C@@H](O)c1ccc(O)c(OS(=O)(=O)O)c1; Orn(4R-OH,5R-OH) = O=C([C@H](C[C@@H](O)[C@@H](O)N[*:3])N[*:1])[*:2]; Pro(3S-OH,4S-Me) = C[C@H]1CN[C@H](C(=O)O)[C@H]1O; X1 = CCCCCOc1ccc(-c2cc(-c3ccc(C(=O)*)cc3)no2)cc1; Gln(3R-OH) = NC(=O)C[C@@H](O)[C@H](N)C(=O)O; Hyp = O=C(O)[C@@H]1C[C@@H](O)CN1

Assays:
Candida albicans [1] = experiment: Antimicrobial activity against Candida albicans SC5314 by M27-A3 method; type: functional
Outline: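 Broth microdilution per CLSI M27-A3 in RPMI 1640, with and without 50% human serum, in triplicate. C. krusei ATCC 6258 and C. parapsilosis ATCC 22019 served as quality-control strains. MIC reported as arithmetic mean of three repetitions on separate days.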

Candida albicans [2] = experiment: Antimicrobial activity against Candida albicans 3107 by M27-A3 method; type: functional
Outline: (§1)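 Broth microdilution per CLSI M27-A3 in RPMI 1640, done in triplicate on three separate days. Each strain was tested with and without 50% human serum. C. krusei ATCC 6258 and C. parapsilosis ATCC 22019 served as QC strains. Arithmetic means are reported, and geometric means were used for comparison.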

Candida albicans [3] = experiment: Antimicrobial activity against Candida albicans 205 harboring FKS1 T1933C mutant gene and FKS1 hotspot1 S645P mutant gene by M27-A3 method; type: functional; outline: as §1
Candida albicans [4] = experiment: Antimicrobial activity against Candida albicans 5415 harboring FKS1 T1933C mutant gene and FKS1 hotspot1 S645P mutant gene by M27-A3 method; type: functional; outline: as §1
Candida albicans [5] = experiment: Antimicrobial activity against Candida albicans 5415 harboring FKS1 T1933C mutant gene and FKS1 hotspot1 S645P mutant gene by M27-A3 method in presence of 50% human serum; type: functional; outline: as §1
Candida albicans [6] = experiment: Antimicrobial activity against Candida albicans 85 harboring FKS1 C1934T mutant gene and FKS1 hotspot1 S645F mutant gene by M27-A3 method in presence of 50% human serum; type: functional; outline: as §1
Candida albicans [7] = experiment: Antimicrobial activity against Candida albicans 149 harboring FKS1 G1942T mutant gene and FKS1 hotspot1 D648Y mutant gene by M27-A3 method; type: functional; outline: as §1
Candida albicans [8] = experiment: Antimicrobial activity against Candida albicans 194 harboring FKS1 C1934T/G4082R mutant gene and FKS1 hotspot1 S645F mutant gene and FKS1 hotspot2 R1361R/H mutant gene by M27-A3 method in presence of 50% human serum; type: functional; outline: as §1
[9] = Inhibition of Candida albicans SC5314 1,3-beta-D-glucan synthase subunit FKS1p
Outline: (§2)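 Enzyme is product-entrapped 1,3-β-D-glucan synthase, enriched from membranes of each strain grown at 37°C with shaking in YPD broth to early stationary phase. Filtration polymerization assay uses [3H]UDPG, started by adding enzyme and run 60 min at 25°C. Echinocandins are added as serial dilutions, with 1% DMSO controls for anidulafungin. IC50 is from a variable-slope sigmoidal fit; values are triplicate arithmetic means.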

[10] = Inhibition of Candida albicans 36082 1,3-beta-D-glucan synthase subunit FKS1p; outline: as §2
[11] = Inhibition of Candida albicans 90028 1,3-beta-D-glucan synthase subunit FKS1p; outline: as §2
[12] = Inhibition of Candida albicans 3107 1,3-beta-D-glucan synthase subunit FKS1p; outline: as §2
[13] = Inhibition of Candida albicans 5415 1,3-beta-D-glucan synthase subunit FKS1p T1933C mutant; outline: as §2
[14] = Inhibition of Candida albicans 90 1,3-beta-D-glucan synthase subunit FKS1p G4082R mutant; outline: as §2
Candida albicans [15] = experiment: Activity at Candida albicans 90028 1,3-beta-D-glucan synthase subunit FKS1p
Outline: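 Glucan synthase from cells grown at 37°C with vigorous shaking to early stationary phase in YPD. Membrane enzyme enriched by product entrapment. Serial echinocandin dilutions; ANF controls held 1% DMSO. Reaction started by adding enzyme, run 60 min at 25°C in a filtration polymerization assay, stopped on ice. IC50 from a variable-slope sigmoidal fit; means of three repetitions on separate days.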

Candida albicans [16] = experiment: Activity at Candida albicans 149 1,3-beta-D-glucan synthase subunit FKS1p G1942T mutant
Outline: (§3)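 Product-entrapped 1,3-β-D-glucan synthase from cells grown in YPD at 37°C to early stationary phase. Wells held 50 mM HEPES pH 7.5, 10% glycerol, 1.5 mg/ml BSA, 25 mM KF, 1 mM EDTA, 25 μM GTP-γ-S, 1 μg enzyme and [3H]UDPG (0.015–2 mM). Reactions ran 60 min at 25°C. Vmax and Km came from Lineweaver-Burke plots, in triplicate.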

Candida albicans [17] = experiment: Activity at Candida albicans 121 1,3-beta-D-glucan synthase subunit FKS1p G4082A mutant; outline: as §3

CCCCCOc1ccc(-c2cc(-c3ccc(C(=O)N[C@H]4C[C@@H](O)[C@@H](O)NC(=O)[C@@H]5[C@@H](O)[C@@H](C)CN5C(=O)[C@H]([C@H](O)CC(N)=O)NC(=O)[C@H]([C@H](O)[C@@H](O)c5ccc(O)c(OS(=O)(=O)O)c5)NC(=O)[C@@H]5C[C@@H](O)CN5C(=O)[C@H]([C@@H](C)O)NC4=O)cc3)no2)cc1 [MICAFUNGIN] (X1-[Orn(4R-OH,5R-OH)]T[Hyp][hTyr(3S-OH,4S-OH,3'-OSO3H)][Gln(3R-OH)][Pro(3S-OH,4S-Me)]; lactam 1-C)
MIC (Candida albicans [1]): 0.05 µg/mL (≈ 0.0394 µM) | MIC (Candida albicans [2]): 0.03 µg/mL (≈ 0.0236 µM) | MIC (Candida albicans [3]): 4 µg/mL (≈ 3.15 µM) | MIC (Candida albicans [4]): 4 µg/mL (≈ 3.15 µM) | MIC (Candida albicans [5]): 8 µg/mL | MIC (Candida albicans [6]): 8 µg/mL | MIC (Candida albicans [7]): 0.83 µg/mL (≈ 0.653 µM) | MIC (Candida albicans [8]): 8 µg/mL | IC50 [9]: 58.2 ng/mL (≈ 0.0458 µM) | Ki [9]: 27.47 ng/mL (≈ 0.0216 µM) | IC50 [10]: 10.2 ng/mL (≈ 0.00803 µM) | Ki [10]: 23.53 ng/mL (≈ 0.0185 µM) | IC50 [11]: 18.8 ng/mL (≈ 0.0148 µM) | Ki [11]: 15.47 ng/mL (≈ 0.0122 µM) | IC50 [12]: 14.72 ng/mL (≈ 0.0116 µM) | Ki [12]: 41.87 ng/mL (≈ 0.033 µM) | IC50 [13]: 1254 ng/mL (≈ 0.987 µM) | Ki [13]: 2753.01 ng/mL (≈ 2.17 µM) | IC50 [14]: 77.39 ng/mL (≈ 0.0609 µM) | Ki [14]: 264.73 ng/mL (≈ 0.208 µM) | Km (Candida albicans [15]): 67 µM | Vmax (Candida albicans [15]): 4.71 nmol/min | Km (Candida albicans [16]): 32 µM | Vmax (Candida albicans [16]): 1.22 nmol/min | Km (Candida albicans [17]): 129 µM | Vmax (Candida albicans [17]): 4.41 nmol/min
